This excerpt belongs to a sample that is enriched for hits.
L major viab – inhibitors of Leishmania major promastigote growth; Leishmania major promastigotes, resazurin fluorescence viability; inhibition, % at 10 µM; 9% of 200,000 active; in the data active = inhibition above about 50%;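 note: promastigotes grown with compound for 44 hours at 28 °C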
T cruzi inh – T. cruzi replication inhibition; 1.4% of 300,000 active; T. cruzi beta-gal in NIH3T3, luminescence, 90 h; AID 1885; inhibition, % (concentration not given with the values);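 active = mean inhibition across valid replicates above about 55%, limit read from the data; inconclusive = mean below that limit but half or more replicates reach it; inactive = mean below it, under half of replicates reach it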;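 note: signal also drops with host cell toxicity which is not excluded here; higher percent means less beta-gal luminescence so fewer parasites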
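Test system: β-gal T. cruzi (Tulahuen C4) inside NIH/3T3 cells / Quantity: 5,000 cells/well / Measured by: luminescence from GalScreen with 0.05% NP40, read after 60 min / Medium: DMEM plus 2% FBS / Measure: parasite load inhibition, % / Reagent: Tulahuen C4 trypomastigotes, 5000/well / Schedule: co-culture of at least 90 h after 3 h attachment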
HSF-1 act – increases HSF-1 driven luciferase reporter signal; 1.7% of 300,000 active; NIH3T3-HGL HSF-1 luciferase reporter, MG132, 8 h; 100% = twice DMSO control signal; activation, % at 9 µM;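 active = mean replicate activation of at least 50% with a set share of replicates each reaching 50%; inconclusive = only one of those two conditions met; inactive = mean below 50% and too few replicates reaching it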
Hsp70 activator – transcriptional activators of Hsp70; HeLa Hsp70 promoter luciferase reporter, luminescence; scaled: vehicle 0, proteasome-inhibitor control 100%; activation, % at 10 µM; 0.04% of 200,000 active; AID 1203;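 active = activation above the mean across all tested compounds plus 3 SD, cutoff set per campaign, cut at about 5.5% in these data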
HSF1 inh – HSF1 inhibition. NIH3T3-HGL HSE-luciferase, MG132-induced, luminescence 8 h; stronger effect = lower value. activity change, negative = inhibition, % at 7.5 µM (by protocol). 0.77% of 300,000 active. AID 2098;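 active = more than half of replicate wells show activity change below -50%, luminescence cut by over half; inconclusive = some wells, but at most half, below -50%; inactive = no replicate well below -50%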;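 note: luciferase reports HSF-1 transcriptional activity via heat shock element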
L major 1uM – L. major promastigote growth inhibition, 1 uM repeat; shares compounds with L major viab; resazurin fluorescence, 48 h; inhibition, % at 1 µM; 13% of 1,100 active; AID 1258;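 active = inhibition above about 50% in both repeat tests, limit read from the data; inconclusive = one repeat under the set limit, the other over it; inactive = both repeats under the set limit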
Hsp70 act dose – dose-dependent Hsp70 transcriptional activation. HeLa hsp70.1pr-luc reporter, luciferase luminescence. 10% of 70 active. shares compounds with Hsp70 activator. calls only at 99 µM;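 active = over 50% activation at some tested dose; inactive = under 50% activation at every tested dose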
Hits are given with their value; 0 = inactive; ? = inconclusive; - = no result shown; + = active, no number.

SMILES	L major viab	T cruzi inh	HSF-1 act	Hsp70 activator	HSF1 inh	Hsp70 act dose	others
CCOC(=O)c1c(C2CC2)csc1NC(=O)COC(=O)c1ccc[n+]([O-])c1	0	0	0	0	0	-
COc1ccc2ccccc2c1C(=O)/C=C\c1ccoc1	0	0	0	0	0	-
CCCN1CCN(C(=O)c2oc3c(Cl)cccc3c2C)CC1	-	0	0	-	0	-
COCCn1c(SCC(=O)N2CCC(C)CC2)nc2c([nH]c3ccccc32)c1=O	-	0	0	-	0	-
COC(=O)c1cc(NC(=O)Cc2ccccc2[N+](=O)[O-])cc(C(=O)OC)c1	0	0	0	0	0	-
CCCCS(=O)(=O)/C=C\C=C/S(=O)(=O)CCCC	101	0	0	56	-83	0	L major 1uM=94
Cc1ccc(-n2c(Cl)c(Cl)nc(Cl)c2=O)cc1	0	-	-	6.4	-	0
CN(C)S(=O)(=O)c1ccc(NC=O)cc1	0	0	0	0	0	-
COc1ccc(C(c2c(O)ccc3ccccc23)N2CCOCC2)c(OC)c1 (stereo not given)	60	0	106	6.4	0	0
CN1/C(=C\C=N\O)C(C)(C)c2ccccc21	0	0	0	0	0	-
Cc1cc(C)nc(SCc2nnc(SCC(=O)Nc3cc(C(F)(F)F)ccc3Cl)o2)n1	0	0	0	5.7	0	0
Cc1ccc(SCC(=O)Nc2ccc(N3CCN(C)CC3)c(F)c2)cc1	100	0	0	0	0	-	L major 1uM=0
Cc1cc(C)c(NC(=S)NCC2CCN(C(C)c3ccccc3)C2)c(C)c1 (stereo not given)	0	0	0	0	0	-
CCC(=O)NC(=S)Nc1ccc(N2CCN(C(=O)c3ccc(Cl)cc3)CC2)cc1	0	0	-	0	-	-
CCC(=O)N1CCN(c2ccc(NC(=O)c3ccc([N+](=O)[O-])o3)cc2Cl)CC1	101	0	128	43	0	0
O=Cc1s/c(=N\S(=O)(=O)c2ccccc2)n(CCCCl)c1Cl	0	81	60	11	0	0
C=CCSc1nccc(-c2nn(-c3ccc(C)cc3)ccc2=O)n1	0	0	0	17	0	0
Cc1cc(C(=O)NCCc2ccc(S(N)(=O)=O)cc2)no1	0	0	0	0	0	-
CC(C)(C)C1C/C(=C/c2ccccn2)C(=O)/C(=C/c2ccccn2)C1 (stereo not given)	101	0	0	46	0	+
CC(C)c1ccc(NC(=O)c2sccc2-n2cccc2)cc1	0	0	0	0	0	-
N#C/C(=C/c1ccc(N2CCCCCC2)o1)c1ccc(Cl)cc1	0	65	93	6.3	0	0
COc1ccc(/C=C/C(=O)c2cc(F)ccc2OC(=O)c2ccccc2OC)cc1OC	0	0	69	9.9	0	0
COC(=O)c1c(C)[nH]c(C)c1-c1ccccc1Cl	0	0	0	0	0	-
COc1ccc(NC(=O)/C(Cl)=C(/Cl)S(=O)Cc2ccc(Cl)cc2)cn1 (stereo not given)	100	-	-	43	-	0
CCOc1cccc2cc(C(C)=O)oc12	0	0	0	0	0	-
SMILES	L major viab	T cruzi inh	HSF-1 act	Hsp70 activator	HSF1 inh	Hsp70 act dose	others
O=C(Nc1ccc2ccccc2c1)c1cnccn1	0	0	0	0	0	-
CC1C/C(=C/c2ccccn2)C(=O)/C(=C/c2ccccn2)C1 (stereo not given)	100	58	89	314	0	+
COc1ccc(C2NC(c3ccc(OC)cc3)C(C)C(=O)C2C)cc1 (stereo not given)	-	0	0	-	0	-
CCCn1c(=O)c(C(=O)NCCc2ccc(Cl)cc2)c(O)c2ccccc21	-	0	0	-	0	-
CCc1ccc(CN(C(=O)COc2c(C)cccc2C)C2CCS(=O)(=O)C2)cc1 (stereo not given)	-	0	0	-	0	-
CCOc1ccccc1NC(=O)CN1CCN(Cc2ccccc2)CC1	-	0	0	-	0	-
O=C(N/N=C/c1ccc2c(c1)OCCO2)c1ccncc1	-	0	0	-	0	-
COc1ccc(C(CNC(=O)c2cc3ccccc3o2)N2CCCCC2)cc1 (stereo not given)	0	0	0	9.3	0	0
COc1ccc(N(CC(=O)NCCc2ccccc2)C(=O)c2csnn2)cc1	-	0	0	-	0	-
COc1ccc(NC(=O)CN(C)C(=O)c2ccc(NS(=O)(=O)c3ccc(F)cc3)cc2)cc1	-	0	0	-	0	-
COc1ccc(N=Nc2[nH]c3ccc(C)cc3c2O)cc1	0	0	0	5.6	0	0
O=C(OCn1ncc(Br)c(Br)c1=O)c1ccccc1Cl	101	59	0	17	-74	+
O=C(NCc1ccc(N2CCCC2=O)cc1)c1cn(CCc2ccccc2)nn1	56	0	0	0	0	-	L major 1uM=0
Cc1nn(C)c(C)c1NC(=O)c1ccc(S(=O)(=O)N(C)C)cc1	0	0	0	6.6	0	0
CCOc1ccc(NC(=O)c2ccc(NC(=S)NC3CC3)cc2)cc1	0	0	0	9.4	0	0
Nc1[nH]n(-c2ccccc2)c(=O)c1N=Nc1ccccc1	-	0	0	-	0	-
COC(=O)c1ccc2c(c1)C(C)(C)C(/C=C/c1ccccc1O)=[N+]2C	101	74	0	8.4	0	+
O=C(/C=C/Nc1ccc(F)c(F)c1)c1cccs1	0	0	0	0	0	-
CCOC(=O)C1CCN(c2ccc([N+](=O)[O-])cc2)CC1	0	0	0	5.7	0	0
CCOC(=O)Nc1csnn1	-	0	0	-	0	-
CCCOc1c(Br)cc(C(=O)NCC)cc1OC	0	0	0	6.0	0	0
